One data set relates to A-431. The experiment in a line: Cytotoxicity against human A431 cells assessed as growth inhibition measured after 72 hrs by SRB assay. It counts as functional. An outline of the steps:
(§1)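 Cancer lines were kept in DMEM with 10% FBS and glutamine at 37 °C, 5% CO2, and seeded at 2500–4000 cells per well in duplicate. Compound (from 40 mM DMSO stocks) was added 24 h after plating and left for 72 h. Cells were TCA-fixed, stained with SRB and read at 540 nm. GI50 came from an eight-point dose-response, using the change from day-0 optical density, with three to four independent replicates.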

A further data set concerns U-87 MG. Kind of data set: Cytotoxicity against human U87 cells assessed as growth inhibition measured after 72 hrs by SRB assay. It counts as functional, U-87MG ATCC. An outline of the steps:
as §1
Background: Sulforhodamine B stains cellular protein and so reports cell mass.

The next data set deals with MCF7. Kind of data set: Cytotoxicity against human MCF-7 cells assessed as growth inhibition measured after 72 hrs by SRB assay. It counts as functional. The procedure, abridged: as §1
The test system of another data set is BE(2)-C. The experiment in a line: Cytotoxicity against human BE2C cells assessed as growth inhibition measured after 72 hrs by SRB assay. It counts as functional. An outline of the steps: as §1
The nature of data set [1]: Cytotoxicity against human SJG2 cells assessed as growth inhibition measured after 72 hrs by SRB assay. It counts as functional. The note with it: SJ-G2. An outline of the steps:
as §1

Data set [2] in a line: Cytotoxicity against human MCF10A cells assessed as growth inhibition measured after 72 hrs by SRB assay. It counts as cell-based, MCF-10A.
Another data set concerns A2780. The experiment in a line: Cytotoxicity against human A2780 cells assessed as growth inhibition measured after 72 hrs by SRB assay. It counts as functional. The procedure, abridged: as §1
In another data set the test system is DU-145. Kind of data set: Cytotoxicity against human DU-145 cells assessed as growth inhibition measured after 72 hrs by SRB assay. It counts as functional. The procedure, abridged:
as §1

The next data set deals with MIA PaCa-2. The experiment in a line: Cytotoxicity against human MIA cells assessed as growth inhibition measured after 72 hrs by SRB assay. It counts as functional. An outline of the steps:
as §1

In another data set the test system is HT-29. The experiment in a line: Cytotoxicity against human HT29 cells assessed as growth inhibition measured after 72 hrs by SRB assay. It counts as functional. The procedure, abridged:
as §1

The subject of the next data set is NCI-H460. The experiment in a line: Cytotoxicity against human H460 cells assessed as growth inhibition measured after 72 hrs by SRB assay. The data set is classed as functional. An outline of the steps:
as §1

Data set [3] is described as follows: Selectivity index, ratio of GI50 for human MCF10A cells to GI50 for human HT-29 cells by SRB assay. The data set is classed as toxicity. The note with it: MCF10A cells versus HT-29 cells, read-out: RatioGI50. An outline of the steps: (§2)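 Fold selectivity is the MCF10A GI50 divided by the cancer-line GI50. Each GI50 is from the 72 h SRB assay: eight-point dose-response, day-0 optical density baseline, three to four separate replicates.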

The nature of data set [4]: Selectivity index, ratio of GI50 for human MCF10A cells to GI50 for human MCF-7 cells by SRB assay. It counts as toxicity. The note with it: MCF10A cells versus MCF-7 cells, read-out: RatioGI50. The procedure, abridged:
as §2

A short description of data set [5]: Selectivity index, ratio of GI50 for human MCF10A cells to GI50 for human A2780 cells by SRB assay. It counts as toxicity. The note with it: MCF10A cells versus A2780 cells, read-out: RatioGI50. The procedure, abridged: as §2

As a reminder, the GI50 is the concentration at which growth is held to half of that of the control.

Turning to `CC1CCCCN1CC(O)COc1ccc(/C=C(\C#N)c2ccc(Cl)c(Cl)c2)cc1` (racemic), the GI50 with A-431 amounted to 1600 nM; in the data set with U-87 MG, 2900 nM; in the data set on MCF7 it was 2100 nM; with BE(2)-C it was 2400 nM; in data set [1] it was 2800 nM; with A2780 it was 2700 nM. Further, the GI50 in the data set with DU-145 came out at 3000 nM; in the data set with MIA PaCa-2 it was 2700 nM; in the data set with HT-29, 360 nM; in the data set with NCI-H460, 2700 nM. The GI50 at 72 h in data set [2] is 2500 nM. Moreover, the selectivity ratio in data set [3] was 6.9.

Take `COc1ccc(NCC(O)COc2ccc(/C=C(\C#N)c3ccc(Cl)c(Cl)c3)cc2)cc1` (racemic): the GI50 was found to be 62000 nM with A-431; 29000 nM with U-87 MG; 5200 nM in the data set on MCF7; 41000 nM in the data set with BE(2)-C; 32000 nM in data set [1]; 17000 nM with A2780. Besides, the GI50 in the data set with DU-145 was determined as 28000 nM; in the data set with MIA PaCa-2, 27000 nM; with HT-29, 3700 nM; in the data set with NCI-H460, 16000 nM. For the same compound, the results for the selectivity ratio in data set [4] and in data set [3] were 3.6 and 5.1, respectively. Besides, the GI50 at 72 h in data set [2] is 19000 nM.

As for `N#C/C(=C\c1ccc(OCC(O)CNC23CC4CC(CC(C4)C2)C3)cc1)c1ccc(Cl)c(Cl)c1` (racemic), the GI50 turned out to be 2100 nM in the data set on A-431; 2500 nM with U-87 MG; 2000 nM with MCF7; 2200 nM in the data set on BE(2)-C; 2000 nM in data set [1]; 1700 nM in the data set on A2780. Moreover, the GI50 in the data set with DU-145 was found to be 2500 nM; with MIA PaCa-2, 1900 nM; with HT-29 it was 890 nM; with NCI-H460 it was 1800 nM. In addition, in data set [2], the GI50 at 72 h is 2500 nM.

In the case of `CN(C)CC(O)COc1ccc(/C=C(\C#N)c2ccc(Cl)c(Cl)c2)cc1` (racemic), the GI50 with A-431 is 1600 nM; in the data set with U-87 MG, 3200 nM; in the data set with MCF7, 1900 nM; with BE(2)-C, 2500 nM; in [1], 2700 nM; in the data set with A2780, 2500 nM. For the same compound, the GI50 is 2700 nM with DU-145, 2300 nM in the data set on MIA PaCa-2, 750 nM in the data set on HT-29 and 2800 nM in the data set on NCI-H460. For the same compound, the GI50 at 72 h in [2] turned out to be 2800 nM. For the same compound, in data set [3], the selectivity ratio came out at 3.7.

As to `N#C/C(=C\c1ccc(OCC(O)CN2CCCCC2)cc1)c1ccc(Cl)c(Cl)c1` (racemic), the GI50 in the data set on A-431 is 2100 nM; in the data set on U-87 MG, 3000 nM; with MCF7 it was 2500 nM; in the data set with BE(2)-C, 2500 nM; in [1], 2500 nM; with A2780 it was 2700 nM. Also, the GI50 in the data set with DU-145 is 2900 nM; with MIA PaCa-2, 2600 nM; in the data set with HT-29, 660 nM; in the data set with NCI-H460, 3000 nM. Further, the GI50 at 72 h in data set [2] was determined as 2500 nM. Also, the selectivity ratio in data set [3] was found to be 3.8.

Turning to `N#C/C(=C\c1ccc(OCC(O)CNc2ccccc2)cc1)c1ccc(Cl)c(Cl)c1` (racemic), the GI50 in the data set on A-431 is 16000 nM; in the data set on U-87 MG, 26000 nM; in the data set on MCF7 it was 13000 nM; with BE(2)-C, 13000 nM; in data set [1] it was 18000 nM; with A2780, 4400 nM. In addition, the GI50 is 22000 nM with DU-145, 17000 nM with MIA PaCa-2, 10000 nM in the data set on HT-29 and 14000 nM in the data set on NCI-H460. Besides, the selectivity ratio in data set [5] came out at 4. In addition, in data set [2], the GI50 at 72 h is 18000 nM.

In the case of `N#C/C(=C\c1ccc(OCC(O)CNC2C3CC4CC(C3)CC2C4)cc1)c1ccc(Cl)c(Cl)c1` (racemic), the GI50 in the data set with A-431 came to 2800 nM; in the data set on U-87 MG, 2700 nM; in the data set on MCF7, 2100 nM; in the data set with BE(2)-C, 2600 nM; in [1], 2600 nM; in the data set with A2780 it was 2500 nM. In addition, the GI50 in the data set with DU-145 amounted to 2600 nM; with MIA PaCa-2 it was 2400 nM; in the data set with HT-29, 1400 nM; in the data set with NCI-H460 it was 2700 nM. Moreover, the GI50 at 72 h in [2] worked out at 2700 nM.

The record behind these values is ChEMBL document CHEMBL4732034, “Amino alcohol acrylonitriles as broad spectrum and tumour selective cytotoxic agents” (RSC Med Chem, 2021).
